# This is a sample that favours compounds with a hit; in the whole collection about 2% have one here.
# TRAIL sens C8: sensitizes caspase-8 expressing cells to TRAIL; NB7+C8 cells + TRAIL, ATPlite viability luminescence; inhibition (viability loss, TRAIL sensitization), % at 10 µM; hit rate 1% among 360,000; AID 624354;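 active = compounds causing at least 50% loss of cell viability in the single-dose screen, relative to plate controls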
# FLuc stim CS: firefly luciferase counter-screen for stimulation assays; ATPlite luciferase biochemical, luminescence, 10 min; 0 = ATP-free wells, 1 = DMSO control; activation factor at 10 µM; 200,000 tested, under 10 active;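 active = luciferase activation factor, scaled between plate controls, of at least 2 with compound at 10 µM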
# Target sequence (P08659 whole entry, looked up): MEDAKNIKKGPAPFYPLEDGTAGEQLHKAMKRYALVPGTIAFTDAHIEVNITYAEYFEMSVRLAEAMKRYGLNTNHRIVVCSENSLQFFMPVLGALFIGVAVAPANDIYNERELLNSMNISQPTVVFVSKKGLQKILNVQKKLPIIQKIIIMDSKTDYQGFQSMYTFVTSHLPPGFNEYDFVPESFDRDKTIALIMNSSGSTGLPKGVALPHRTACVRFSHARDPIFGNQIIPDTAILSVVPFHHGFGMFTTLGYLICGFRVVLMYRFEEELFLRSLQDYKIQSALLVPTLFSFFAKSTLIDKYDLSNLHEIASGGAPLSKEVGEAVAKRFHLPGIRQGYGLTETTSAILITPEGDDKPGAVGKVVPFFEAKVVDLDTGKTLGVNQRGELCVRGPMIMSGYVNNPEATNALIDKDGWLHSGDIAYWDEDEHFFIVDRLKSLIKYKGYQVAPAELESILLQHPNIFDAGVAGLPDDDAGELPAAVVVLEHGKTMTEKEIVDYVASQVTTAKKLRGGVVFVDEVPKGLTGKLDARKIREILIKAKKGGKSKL
#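 System: Luciferase/luciferin detection reagent, cell-free biochemical luciferase assay | Medium: PBS buffer for ATP | Dosing: Test compounds dosed from 2 mM stocks in 100% DMSO | Timing: 10 min at ambient temperature | Signal: Luminescence measurement of luciferase light output | Evaluation: Luciferase activation, seen as luminescence increase over controls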
# FLuc inh counter: counter-screen for luciferase assay inhibitors: firefly luciferase inhibition; P08659; ATPLite firefly luciferase biochemical luminescence, 10 min; inhibition, % at 10 µM; hit rate 1.5% among 200,000; AID 1006;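 active = inhibition above about 50% when tested at 10 µM, limit read from the data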
# PPC-1+TRAIL kill: compounds killing PPC-1 cancer cells with TRAIL present (potentiator screen, no TRAIL-free arm); cell killing (% activity), % at 4 µM or 5 µM; PPC-1 cells + TRAIL, ATPLite viability luminescence; hit rate 0.41% among 220,000;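 active = cell killing above 50% in the first pass at 4 µM, then a duplicate retest at 5 µM averaging 50% or more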;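 also: plate controls were cells with TRAIL plus DMSO for no effect and medium-only wells lacking cells for full effect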
# HSP90 refold inh: HSP90 refolding inhibition in rabbit reticulocyte lysate; luciferase refolding luminescence, 3 h; inhibition, % at 5.6 µM; hit rate 0.91% among 290,000; AID 1789;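 active = inhibition above the screen-wide mean plus 3 SD, computed separately per campaign, cut at about 16% in these data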;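 also: 0% = DMSO wells and 100% = 60 µM geldanamycin wells; inhibitors lower the luminescence because luciferase stays unfolded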
# PPC1 cytotox: kills PPC-1 cells. cytotoxicity, % at 5 µM. AID 1447. PPC-1 viability, ATPlite luminescence, overnight. shares compounds with PPC-1+TRAIL kill. hit rate 50% among 1,200;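 active = reconfirmed compounds whose average cytotoxicity reaches 50% or more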;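 also: 0% = DMSO-treated cells and 100% = wells holding medium but no cells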
# An asterisk follows results filed as active; . = no result given.
SMILES,TRAIL sens C8,FLuc stim CS,FLuc inh counter,PPC-1+TRAIL kill,HSP90 refold inh,PPC1 cytotox
COc1ccc(S(=O)(=O)N2CCCCCC2)cc1NC(=O)CCCOc1ccccc1,-5,.,.,.,.,.
Cc1nn(-c2nc3ccccc3[nH]2)c(=O)c2ccccc12,96*,0,97*,97*,99*,97*
CCCC(=O)Nc1ccc(C2C(=O)c3ccccc3C2=O)cc1,76*,.,.,.,7,.
CC(C)c1ccccc1NC1=CC(=O)CC(C)(C)C1,-6,1.1,-7,14,0,.
C[C@@H](CO)NC(=O)c1ccc2c3n(nc2c1)-c1ccccc1CO3,91*,.,.,89*,.,91*
O=C1CN(c2nc(-c3cccnc3)nc3sc4c(c23)CCCC4)CCN1,19,1,3,14,-4,.
CC(=O)c1ccc(N=Nc2ccc(N)cc2)cc1,83*,.,.,54*,13,55*
COc1ccc(/C=C/C(=O)NC(=S)NNC(=O)c2cc(OC)c(OC)c(OC)c2)cc1OC,-1,.,.,22,3,.
CC(=O)N=c1sc2cc(C)ccc2n1C,-10,1.1,-6,-6,10,-6
O=[N+]([O-])c1ccc(N/N=C/c2sc(N3CCOCC3)nc2-c2ccccc2)c(S(=O)(=O)Nc2ccccc2Cl)c1,25,1,2,36,-3,.
COc1ccc(S(=O)(=O)Nc2ccccn2)c(C)c1C,-3,1,-2,-5,-1,-2
CNC(=S)NNC(=O)c1sc(-c2cc(C)on2)nc1C,-9,.,.,20,7,.
Oc1c(Br)cc(/C=N/Nc2nncc3ccccc23)cc1Br,.,.,.,.,3,.
COC(=O)c1ccc(N2CCN(C)CC2)c(NC(=O)c2cccnc2)c1,0,1,-2,-20,0,.
CC1(C)N=C(N)N=C(N)N1c1cccc(C(=O)O)c1,3,1.1,-8,1,6,.
CC1(C(=O)NCc2ccc(F)cc2)Oc2ccccc2NC1=O (stereo unspecified),-13,0.9,6,38,-4,.
CCOc1ccc2nc(NC(=O)COC)sc2c1,8,0.7,31,26,1,.
O=C(Nc1cccc(C(=O)NC2CC2)c1)c1ccccc1,-9,.,.,.,.,.
Nc1ccc(-c2nc3ccc(N)cc3o2)cc1,68*,0.1,87*,44,15,45
Cc1ccc(C(=O)Nc2nc(=O)n(C)s2)cc1,53*,0.2,81*,31,3,37
CC(=O)Oc1ccccc1Cn1c(C)c(C(=O)NCc2cccc(Cl)c2)sc1=O,-7,.,.,.,.,.
CCOC(=O)CNC(=O)CSc1nnc(NC(=O)c2ccc(C)cc2)s1,88*,0.1,94*,92*,4,92*
O=C(Nc1nc2c(s1)CCCC2)c1ccc(Br)o1,57*,0.3,68*,36,16*,.
Cc1nc2cc(NC(=O)Nc3cccc4ccccc34)ccc2n1C,48,0.4,56*,34,0,35
CN1CCN(c2ccc(-c3ccc4ccccc4n3)cc2)CC1,90*,0.1,94*,82*,89*,77*
SMILES,TRAIL sens C8,FLuc stim CS,FLuc inh counter,PPC-1+TRAIL kill,HSP90 refold inh,PPC1 cytotox
NC(=O)c1ccccc1N/C=C/C(=O)c1ccc(Cl)cc1,88*,0.1,94*,84*,0,84*
O=C(/C=C\Nc1ccccc1Br)c1ccc2c(c1)OCO2,91*,0,97*,93*,7,94*
CC(=O)Nc1ccc(NC(=O)Cn2cc3c(n2)CCCC3)cc1,-13,1,-1,-5,2,13
O=C(O)/C=C/C(=O)Nc1ccccc1C(=O)OCC(=O)c1ccc2c(c1)OCCO2,53*,0,96*,78*,-1,79*
Cc1cc2nc(-c3ccc(SCC(=O)N4CCOCC4)nc3)[nH]c2cc1C,68*,0.3,73*,58*,1,58*
Cc1ccccc1C(=O)Nc1ccc(C(=O)N/N=C/c2ccncc2)cc1,3,1,2,.,-3,.
C=CCn1c(N/N=C/c2ccc(O)cc2)nc2ccccc2c1=O,18,0.2,82*,27,0,32
O=C(Nc1ccccc1F)c1nc[nH]c1C(=O)NCc1ccccc1,9,.,.,.,.,.
CCOc1ccc(-c2nc(C)c(C(C)=O)n2O)cc1,41,0.4,64*,31,2,39
Cc1nc(-c2ccccc2)sc1C(=O)O,5,1,4,12,2,.
CCOC(=O)[C@]12CCCC=C1N(Cc1ccco1)C(=O)[C@H](CC(=O)NCc1cccc3ccccc13)C2,-6,.,.,.,.,.
CSCCC(NC(=O)c1ccco1)C(=O)Nc1ccc(C)c(S(=O)(=O)N2CCOCC2)c1 (stereo unspecified),-8,.,.,.,.,.
Cc1ccc(C2C(=O)c3ccccc3C2=O)cc1,-5,.,.,.,-3,.
Nc1ccc(/C=C/c2ccc3ncccc3c2)cc1,47,.,.,69*,12,70*
Cc1cccc(-c2nnc(-c3cccc4ccccc34)o2)c1,30,.,.,.,.,.
Cc1cccc2c(C(=O)O)cc(-c3cccnc3)nc12,2,1,0,-14,-1,-3
OCCC1CN(Cc2ccc(Oc3ncccn3)cc2)CCN1Cc1ccc(F)c(F)c1 (stereo unspecified),9,.,.,-3,0,.
Cc1cccc(/C=C2\CCC(=C3SCCCS3)C2=O)c1,82*,0.1,93*,78*,14,80*
COc1ccc(C2NCCc3c2[nH]c2ccccc32)cc1CN1CCc2cc(OC)c(OC)cc2C1C (stereo unspecified),9,.,.,13,5,34
CCn1c(SCC(=O)Nc2ccccc2OC)nc2ccccc2c1=O,8,1,-4,17,-2,.
CCCCN1C=CC(=C2C(=O)c3ccccc3C2=O)C=C1,95*,0,98*,96*,83*,96*
O=C(c1ccc2c3n(nc2c1)-c1ccccc1CO3)N1CCCCC1,70*,.,.,58*,.,60*
CCCCSc1ccc2nc(-c3ccc(C#N)cc3)cn2c1,12,0.9,13,19,-1,.
COc1ccc(-c2cn3c4c(sc3n2)CCCC4)cc1,79*,0.1,91*,76*,15,74*
O=C(c1ccco1)N1CCN(c2ncnc3c2cnn3-c2ccccc2)CC1,-2,1,-4,4,1,5
CC(C)NC(=O)c1ccc2c3n(nc2c1)-c1ccccc1CO3,91*,.,.,90*,.,90*
CCCCCc1ccc(OCCCC[n+]2cccc(C)c2)c(CCCCC)c1,21,1.1,-6,21,4,27
O=C(NCc1ccccn1)c1cc(-c2ccc(-c3ccccc3)cc2)nc2ccccc12,82*,0.1,88*,61*,0,61*
CCn1c(/C=C/c2ccccc2)nc2ccccc21,72*,0.1,87*,66*,4,68*
